Reference: ChEMBL document CHEMBL1136835, “CB2 selective sulfamoyl benzamides: optimization of the amide functionality” (Bioorg Med Chem Lett, 2009)

Columns and labels:
Homo sapiens = species: Homo sapiens; experiment: Ratio of Ki for human cloned CB1 receptor to Ki for human cloned CB2 receptor
In short: (§1)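 Cloned human CB1 or CB2 receptor membranes incubated with 0.2–0.6 nM [3H]CP55940 in 50 mM Tris–HCl pH 7.0 with 5.0 mM MgCl2, 1.0 mM EGTA and 1.0 mg/ml fatty-acid-free BSA. CB2 ran 60 min at room temperature and CB1 120 min at 30 °C. Samples filtered through PEI/BSA-soaked GF/C filters and rinsed six times with cold buffer. Counted by scintillation, with nonspecific binding defined by WIN55212-2. Ki is the geometric mean of at least three determinations.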

Cannabinoid receptor 2 [1] = molecular target: T1, Cannabinoid receptor 2 (Homo sapiens, UniProt P34972); experiment: Agonist activity at human cloned CB2 receptor assessed as stimulation of [35S]GTPgammaS binding
T1 sequence (P34972 whole entry): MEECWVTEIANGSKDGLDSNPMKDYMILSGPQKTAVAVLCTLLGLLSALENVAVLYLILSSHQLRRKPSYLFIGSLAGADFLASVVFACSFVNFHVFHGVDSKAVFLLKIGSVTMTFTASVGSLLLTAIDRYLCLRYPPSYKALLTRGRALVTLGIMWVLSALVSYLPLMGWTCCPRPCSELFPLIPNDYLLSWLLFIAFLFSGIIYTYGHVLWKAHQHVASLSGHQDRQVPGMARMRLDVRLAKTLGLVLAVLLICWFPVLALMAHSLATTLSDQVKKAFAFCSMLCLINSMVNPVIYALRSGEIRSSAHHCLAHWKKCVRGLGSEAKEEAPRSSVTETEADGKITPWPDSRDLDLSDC

Cannabinoid receptor 2 [2] = molecular target: T1, Cannabinoid receptor 2; experiment: Displacement of [3H]CP-55940 from human cloned CB2 receptor by scintillation spectrometry; in short: as §1
Cannabinoid receptor 1 [3] = molecular target: T2, Cannabinoid receptor 1 (Homo sapiens, UniProt P21554); experiment: Displacement of [3H]CP-55940 from human cloned CB1 receptor by scintillation spectrometry; in short: as §1
T2 sequence (P21554 whole entry): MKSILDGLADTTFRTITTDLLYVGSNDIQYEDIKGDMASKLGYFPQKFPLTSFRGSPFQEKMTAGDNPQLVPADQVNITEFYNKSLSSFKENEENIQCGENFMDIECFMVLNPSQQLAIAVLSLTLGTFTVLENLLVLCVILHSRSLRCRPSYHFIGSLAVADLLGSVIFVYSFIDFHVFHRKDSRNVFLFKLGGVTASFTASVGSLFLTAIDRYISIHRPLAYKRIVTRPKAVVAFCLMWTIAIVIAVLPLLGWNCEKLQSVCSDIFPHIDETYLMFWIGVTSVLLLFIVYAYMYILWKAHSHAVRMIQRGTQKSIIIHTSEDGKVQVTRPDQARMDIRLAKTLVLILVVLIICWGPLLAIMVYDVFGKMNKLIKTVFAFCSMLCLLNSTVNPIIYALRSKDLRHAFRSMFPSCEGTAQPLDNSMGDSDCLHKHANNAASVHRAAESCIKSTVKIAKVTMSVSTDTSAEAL

Cannabinoid receptor 1 [4] = molecular target: T2, Cannabinoid receptor 1; experiment: Displacement of [3H]CP-55940 from human cloned CB1 receptor at 10 uM by scintillation spectrometry
Rattus norvegicus [5] = experiment: Antiallodynic activity in rat hind paw incisional model assessed as mechanical paw-withdrawal threshold at 300 mg/kg, po after 120 mins in presence of aminobenzotriazole relative to aminobenzotriazole-treated control; format: functional
In short: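 Rat hindpaw incision model. Rats pretreated with the P450 suicide inhibitor aminobenzotriazole, then dosed 300 mg/kg po 120 min before testing. Left hindpaw mechanical withdrawal threshold read, N = 8 per group. One-way ANOVA with protected t-test against ABT-vehicle incised animals.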

Rattus norvegicus [6] = experiment: Antiallodynic activity in rat hind paw incisional model assessed as mechanical paw-withdrawal threshold at 30 mg/kg, ip after 30 mins relative to control; format: functional; conditions: route intraperitoneal
In short: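 Rat hindpaw incision model. Mechanical paw-withdrawal threshold measured on the left hindpaw, 30 min after ip dosing at 30 mg/kg. N = 8 per group. Compared with the vehicle-treated group.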

[7] = Metabolic stability in human liver microsomes after 30 mins; format: ADME, Microsome; conditions: read-out: Stability
[8] = Metabolic stability in rat liver microsomes after 30 mins; format: ADME, Microsome; conditions: read-out: Stability

| Structure (SMILES) | Ratio Ki (Homo sapiens) | EC50 (Cannabinoid receptor 2 [1]) | Ki (Cannabinoid receptor 2 [2]) | Ki (Cannabinoid receptor 1 [3]) | Activity (Cannabinoid receptor 1 [4]) | Activity (Rattus norvegicus [5]) | Activity (Rattus norvegicus [6]) | remaining at 0.5 h [7] | remaining at 0.5 h [8] |
| --- | --- | --- | --- | --- | --- | --- | --- | --- | --- |
| Cc1ccc(-c2nc(C(C)(C)C)cs2)cc1S(=O)(=O)N1CCOCC1 | 47 | 21 nM | 5.7 nM | 260 nM | – | – | – | – | – |
| Cc1ccc(-c2cc(CC3CCCCC3)[nH]n2)cc1S(=O)(=O)N1CCOCC1 | 16 | 190 nM | 87 nM | 1400 nM | – | – | – | – | – |
| Cc1ccc(NC(=O)C2CCCCC2)cc1S(=O)(=O)N1CCOCC1 | 16 | – | 120 nM | 1900 nM | – | – | – | – | – |
| Cc1ccc(NC(=O)c2ccc(Cl)cc2)cc1S(=O)(=O)N1CCOCC1 | – | – | 2900 nM | – | 25% | – | – | – | – |
| Cc1ccc(-c2nnn(CC3CCCCC3)n2)cc1S(=O)(=O)N1CCOCC1 | 6.9 | 78 nM | 82 nM | 560 nM | – | – | – | – | – |
| Cc1ccc(NC(=O)C2CCCCC2C)cc1S(=O)(=O)N1CCOCC1 (stereo unspecified) | 130 | 42 nM | 14 nM | 1800 nM | – | – | – | – | – |
| Cc1ccc(NC(=O)[C@H]2C(C)(C)[C@@H]3CC[C@@]2(C)C3)cc1S(=O)(=O)N1CCOCC1 | 130 | 49 nM | 9.4 nM | 1200 nM | – | – | – | – | – |
| Cc1ccc(C(=O)NC(C(C)(C)C)C(C)(C)C)cc1S(=O)(=O)N1CCOCC1 | 9 | – | – | – | – | – | – | – | – |
| Cc1ccc(-c2nc(CC(C)(C)C)c[nH]2)cc1S(=O)(=O)N1CCOCC1 | 31 | 47 nM | 36 nM | 1100 nM | – | – | – | – | – |
| Cc1ccc(NC(=O)C2(C)CCCCC2)cc1S(=O)(=O)N1CCOCC1 | 34 | 33 nM | 35 nM | 1200 nM | – | – | – | – | – |
| Cc1ccc(NC(=O)C2CCCCC2(C)C)cc1S(=O)(=O)N1CCOCC1 (stereo unspecified) | 72 | 8400 nM | 11 nM | 790 nM | – | – | – | – | – |
| Cc1ccc(-c2cc(CC(C)(C)C)[nH]n2)cc1S(=O)(=O)N1CCOCC1 | 10 | 120 nM | 75 nM | 750 nM | – | – | – | – | – |
| Cc1ccc(-c2c[nH]c(C(C)(C)C)n2)cc1S(=O)(=O)N1CCOCC1 | – | 130 nM | 81 nM | 770 nM | – | – | – | – | – |
| Cc1ccc(-c2noc(CC3CCCCC3)n2)cc1S(=O)(=O)N1CCOCC1 | 5.9 | 110 nM | 130 nM | 740 nM | – | – | – | – | – |
| Cc1ccc(NC(=O)[C@@H]2C[C@@]3(C)CC[C@]2(C)O3)cc1S(=O)(=O)N1CCOCC1 | 4.4 | – | 660 nM | 2900 nM | – | – | – | – | – |
| Cc1ccc(-c2n[nH]c(C(C)(C)C)n2)cc1S(=O)(=O)N1CCOCC1 | 5.3 | 130 nM | 100 nM | 530 nM | – | – | – | – | – |
| Cc1ccc(-c2cc(C(C)(C)C)[nH]n2)cc1S(=O)(=O)N1CCOCC1 | – | 130 nM | 160 nM | 6990 nM | – | – | – | – | – |
| Cc1ccc(NC(=O)C2C(C)(C)C2(C)C)cc1S(=O)(=O)N1CCOCC1 | 150 | 11 nM | 23 nM | 3400 nM | – | 262% | 183% | 1% | 2% |
| Cc1ccc(NC(=O)[C@H]2C[C@@]3(C)CC[C@]2(C)O3)cc1S(=O)(=O)N1CCOCC1 | – | – | 2000 nM | – | 44% | – | – | – | – |

| Structure (SMILES) | Ratio Ki (Homo sapiens) | EC50 (Cannabinoid receptor 2 [1]) | Ki (Cannabinoid receptor 2 [2]) | Ki (Cannabinoid receptor 1 [3]) | Activity (Cannabinoid receptor 1 [4]) | Activity (Rattus norvegicus [5]) | Activity (Rattus norvegicus [6]) | remaining at 0.5 h [7] | remaining at 0.5 h [8] |
| --- | --- | --- | --- | --- | --- | --- | --- | --- | --- |
| Cc1ccc(-c2n[nH]c(CC(C)(C)C)n2)cc1S(=O)(=O)N1CCOCC1 | 1.6 | 64 nM | 85 nM | 140 nM | – | – | – | – | – |
| Cc1ccc(NC(=O)C(C(C)(C)C)C(C)(C)C)cc1S(=O)(=O)N1CCOCC1 | 110 | 31 nM | 11 nM | 1200 nM | – | – | – | – | – |
| Cc1ccc(NC(=O)C(C)(C)C)cc1S(=O)(=O)N1CCOCC1 | – | – | 540 nM | – | 4.7% | – | – | – | – |
| Cc1ccc(-c2nc(C(C)(C)C)c[nH]2)cc1S(=O)(=O)N1CCOCC1 | 48 | 58 nM | 23 nM | 1100 nM | – | – | – | – | – |
| Cc1ccc(-c2cnc(C(C)(C)C)[nH]2)cc1S(=O)(=O)N1CCOCC1 | 9.4 | – | – | – | – | – | – | – | – |
| Cc1ccc(C(=O)N[C@@H]2C(C)(C)[C@@H]3CC[C@@]2(C)C3)cc1S(=O)(=O)N1CCOCC1 | 31 | 4.6 nM | 3.9 nM | 130 nM | – | – | – | – | – |
| Cc1ccc(-c2noc(C(C)(C)C)n2)cc1S(=O)(=O)N1CCOCC1 | 6.8 | 77 nM | 75 nM | 510 nM | – | – | – | – | – |
| Cc1ccc(NC(=O)c2ccccc2Cl)cc1S(=O)(=O)N1CCOCC1 | 6.5 | 390 nM | 170 nM | 1100 nM | – | – | – | – | – |
| Cc1ccc(NC(=O)C(C)(C(F)(F)F)C(F)(F)F)cc1S(=O)(=O)N1CCOCC1 | 20 | 29 nM | 23 nM | 470 nM | – | – | – | – | – |
| Cc1ccc(-c2n[nH]c(CC3CCCCC3)n2)cc1S(=O)(=O)N1CCOCC1 | 11 | 57 nM | 27 nM | 310 nM | – | – | – | – | – |
| Cc1ccc(NC(=O)[C@@H]2C(C)(C)[C@@H]3CC[C@@]2(C)C3)cc1S(=O)(=O)N1CCOCC1 | 380 | 9.6 nM | 1.7 nM | 640 nM | – | – | – | – | – |
| Cc1ccc(-c2nnn(CC(C)(C)C)n2)cc1S(=O)(=O)N1CCOCC1 | 7.6 | 49 nM | 17 nM | 130 nM | – | – | – | – | – |
| Cc1ccc(-c2nc(CC(C)(C)C)cs2)cc1S(=O)(=O)N1CCOCC1 | 38 | 23 nM | 5.2 nM | 200 nM | – | – | – | – | – |
| Cc1ccc(-c2nnn[nH]2)cc1S(=O)(=O)N1CCOCC1 | – | – | > 5000 nM | > 5000 nM | – | – | – | – | – |
| O=C(NCc1ccccc1)c1ccc(Br)c(S(=O)(=O)N2CCOCC2)c1 | – | – | 800 nM | > 1000 nM | – | – | – | – | – |
| Cc1ccc(C(=O)N[C@H]2C(C)(C)[C@@H]3CC[C@@]2(C)C3)cc1S(=O)(=O)N1CCOCC1 | 11 | 25 nM | 48 nM | 540 nM | – | – | – | – | – |
| Cc1ccc(-c2noc(CC(C)(C)C)n2)cc1S(=O)(=O)N1CCOCC1 | 4.5 | 70 nM | 59 nM | 270 nM | – | – | – | – | – |
| Cc1ccc(-c2nc(CC3CCCCC3)cs2)cc1S(=O)(=O)N1CCOCC1 | 17 | 120 nM | 23 nM | 390 nM | – | – | – | – | – |
| Cc1ccc(NC(=O)c2cccc(Cl)c2)cc1S(=O)(=O)N1CCOCC1 | 2.3 | 220 nM | 120 nM | 270 nM | – | – | – | – | – |
